Each structure is given as a SMILES string.

A short description of data set [1]: Oral bioavailability in BALB/cAJcl mouse at 10 mg/kg by LC/MS/MS analysis. The data set is classed as ADME, organism-based. Conditions: in vivo. A digest of the protocol: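 Female BALB/cAJcl mice, seven weeks old, were dosed orally at 10 mg/kg and intravenously at 1 mg/mL/kg. Plasma compound concentrations were measured by LC/MS/MS.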
A short description of data set [2]: Clearance in mouse liver microsomes at 1 umol/l after 20 mins by LC/MS/MS analysis. On the technique in general: Liver microsomes are a subcellular fraction often used to study metabolism.
Data set [3] can be described thus: Lipophilicity, log D of the compound at pH 7.4. As to conditions: buffer.
Data set [4] in a line: Clearance in human liver microsomes at 1 umol/l after 20 mins by LC/MS/MS analysis.
Data set [5] concerns MDA-MB-231. In words: Growth inhibition of human MDA-MB-231 cells assessed as cell viability after 3 days by CellTitre-Glo Luminescent assay. The data set is classed as functional. Conditions: MDA-MB-231, 72 h.
Data set [6] in a line: Permeability of the compound by PAMPA. The data set is classed as ADME. Conditions: read-out: permeability.
A further data set relates to Mus musculus. In words: Toxicity in athymic nude BALB/cAJcl mouse xenografted with human MDA-MB-231 cells expressing luciferase gene at 30 mg/kg, po bid measured on day 14. The data set is classed as organism-based. The arrangement: dose 30 mg/kg, route oral. As to conditions: in vivo.
In data set [7] the test system is MDA-MB-231. As to the kind of experiment: Antitumor activity against human MDA-MB-231 cells expressing luciferase gene xenografted in athymic nude BALB/cAJcl mouse assessed as tumor growth inhibition at 100 mg/kg, po bid measured on day 14 relative to control. The data set is classed as functional. (In general: A xenograft is tissue or cells of one species grown in another, often human tumour cells in immunodeficient mice.)

The test system of data set [8] is MDA-MB-231. As to the kind of experiment: Antitumor activity against human MDA-MB-231 cells expressing luciferase gene xenografted in athymic nude BALB/cAJcl mouse assessed as tumor growth inhibition at 30 mg/kg, po bid measured on day 14 relative to control. The data set is classed as functional.
The subject of data set [9] is MDA-MB-231. In words: Antitumor activity against human MDA-MB-231 cells expressing luciferase gene xenografted in po dosed athymic nude BALB/cAJcl mouse assessed as tumor regression administered bid measured on day 14. The data set is classed as functional, organism-based.

In data set [1], `CN[C@@H](C)C(=O)N[C@H](C(=O)N1C[C@H]2CC(F)(F)CN2C[C@H]1C(=O)N[C@@H]1CCOc2ccccc21)C1CCC(F)(F)CC1` had a bioavailability of 21%. Moreover, the microsomal CLint at 20 min, 1 µM amounted to 147 µL/min/mg in [2] and 170 µL/min/mg in data set [4]. In data set [3], this compound showed a logD of 2.56. For the same compound, the GI50 in the data set on MDA-MB-231 [5] stood at 8 nM.
`CN[C@@H](C)C(=O)N[C@H](C(=O)N1C[C@H]2CCCN2C[C@H]1C(=O)N[C@@H]1CCOc2ccccc21)C1CCC(F)(F)CC1` gave a bioavailability in data set [1] of 53%. Also, the Papp in [6] turned out to be 0.3 ×10⁻⁶ cm/s. In addition, the intrinsic clearance (microsomal CLint) at 20 min, 1 µM in data set [2] was 66 µL/min/mg; in data set [4], 82 µL/min/mg. The logD in data set [3] came out at 2.43. Further, the GI50 in the data set on MDA-MB-231 [5] stood at 13 nM.
`CN[C@@H](C)C(=O)N[C@H](C(=O)N1C[C@@H]2CCCN2C[C@H]1C(=O)N[C@@H]1CCOc2ccccc21)C1CCC(F)(F)CC1`: in data set [1], the bioavailability amounted to 13%. In addition, the microsomal CLint at 20 min, 1 µM in [2] was 2 µL/min/mg; in data set [4] it was 38 µL/min/mg. For the same compound, the logD in [3] is 1.94. Moreover, the GI50 in the data set on MDA-MB-231 [5] was found to be 15 nM.
In turn, `CN[C@@H](C)C(=O)N[C@H](C(=O)N1C[C@H]2C[C@@H](O)CN2C[C@H]1C(=O)N[C@@H]1CCOc2ccccc21)C1CCC(F)(F)CC1` returned a logD in data set [3] of 1.6. This compound also yielded a microsomal CLint at 20 min, 1 µM in data set [4] of 4 µL/min/mg. Moreover, in the data set on MDA-MB-231 [5], the GI50 was 11 nM.
In [1], `CN[C@@H](C)C(=O)N[C@H](C(=O)N1C[C@H]2CCCN2C[C@H]1C(=O)N[C@@H]1CCOc2ccccc21)c1ccccc1` had a bioavailability of 33%. The microsomal CLint at 20 min, 1 µM was 129 µL/min/mg in [2] and 90 µL/min/mg in [4]. Also, the logD in data set [3] stood at 2.17. Moreover, the GI50 with MDA-MB-231 [5] is 11 nM.
As for `CN[C@@H](C)C(=O)N[C@H](C(=O)N1C[C@H]2CCCN2C[C@H]1C(=O)N[C@@H]1CCC(=O)c2ccccc21)C1CCCCC1`, the bioavailability in data set [1] stood at 30%. Moreover, the microsomal CLint at 20 min, 1 µM in data set [2] was found to be 161 µL/min/mg; in data set [4] it was 154 µL/min/mg. The GI50 in the data set on MDA-MB-231 [5] turned out to be 21 nM.
For `CN[C@@H](C)C(=O)N[C@H](C(=O)N1C[C@H]2CCCN2C[C@H]1C(=O)N[C@H](C)c1ccccc1)C1CCCCC1`, in that order: 63%, 115 µL/min/mg, 82 µL/min/mg and 20 nM.
`CN[C@@H](C)C(=O)N[C@H](C(=O)N1C[C@H]2CCCN2C[C@H]1C(=O)N[C@H]1CCCc2ccccc21)C1CCCCC1`: the microsomal CLint at 20 min, 1 µM came out at 239 µL/min/mg in data set [2] and 236 µL/min/mg in data set [4].
Consider `CCO[C@@H]1C[C@@H]2CN(C(=O)[C@@H](NC(=O)[C@H](C)NC)C3CCC(F)(F)CC3)[C@H](C(=O)N[C@@H]3CCOc4ccccc43)CN2C1`, for which the Activity result in the data set on Mus musculus is “Non-toxic”; in the data set on MDA-MB-231 [9] it was “Dose-dependent effect”. For the same compound, the T/C is recorded as -62% in the data set on MDA-MB-231 [7] and -53% with MDA-MB-231 [8]. Moreover, the bioavailability in data set [1] was 50%. Also, the Papp in [6] was determined as 4.4 ×10⁻⁶ cm/s. Besides, the values for the microsomal CLint at 20 min, 1 µM in [2] and in [4] were 40 µL/min/mg and 52 µL/min/mg, respectively. The compound also yielded a logD in data set [3] of 2.6. Also, the GI50 with MDA-MB-231 [5] amounted to 1.8 nM.
Regarding `CN[C@@H](C)C(=O)N[C@H](C(=O)N1C[C@H]2CCCN2C[C@H]1C(=O)N[C@@H]1CCCc2ccccc21)C1CCCCC1.Cl.Cl`, in [1], the bioavailability came out at 6%. The microsomal CLint at 20 min, 1 µM in data set [2] worked out at 232 µL/min/mg; in [4] it was 218 µL/min/mg. Further, the GI50 in the data set on MDA-MB-231 [5] worked out at 6.2 nM.
For `CN[C@@H](C)C(=O)N[C@H](C(=O)N1C[C@H]2CCCN2C[C@H]1C(=O)N[C@@H]1CCC(F)(F)c2ccccc21)C1CCCCC1`, in that order: 26%, 208 µL/min/mg, 130 µL/min/mg and 18 nM.
The compound `CN[C@@H](C)C(=O)N[C@H](C(=O)N1C[C@H]2CCCN2C[C@H]1C(=O)N[C@@H]1CCOc2ccccc21)C1CCOCC1` returned a bioavailability in data set [1] of 12%. Further, the microsomal CLint at 20 min, 1 µM was determined as 21 µL/min/mg in [2] and 15 µL/min/mg in [4]. The pH-dependent lipophilicity (logD) in data set [3] was 1.75. Further, the GI50 with MDA-MB-231 [5] turned out to be 20 nM.
Consider `CN[C@@H](C)C(=O)N[C@H](C(=O)N1C[C@H]2CCCN2C[C@H]1C(=O)N[C@@H]1CCOc2ccccc21)C1CCCCC1`, for which the bioavailability in data set [1] turned out to be 41%. Moreover, the microsomal CLint at 20 min, 1 µM turned out to be 116 µL/min/mg in data set [2] and 128 µL/min/mg in data set [4]. Also, the logD in data set [3] was determined as 2.91. Also, in the data set on MDA-MB-231 [5], the GI50 came to 5.7 nM.

For orientation: bioavailability means dose-corrected exposure relative to a reference, in per cent. Read a high bioavailability as good availability. For orientation: microsomal CLint means the rate of metabolic loss divided by the concentration. A high value points to faster metabolism. As usually defined, the logD is the decadic logarithm of the distribution of all forms, ionised or not, between an organic phase and buffer at a given pH. Usually GI50 stands for the concentration that inhibits growth by half.

These data come from ChEMBL document CHEMBL2311403, “Design and synthesis of potent inhibitor of apoptosis (IAP) proteins antagonists bearing an octahydropyrrolo[1,2-a]pyrazine scaffold as a novel proline mimetic” (J Med Chem, 2013).
